B1: tRNA (parent)
chain: GUUCCGUUGGCGUAAUGGUAACGCGUCUCCCUCCUAAGGAGAAGACUGCGGGUUCGAGUCCCGUACGGAACG

Variants at the floor of the assay were thinned out. Where only a bound is given, the exact number is not on record here.

In the series the parent is B1. Put plainly: yeast fitness relative to wild type (ratio to wild type); higher = fitter; tRNA-Arg(CCU), competitive growth, 37 C, YPD. The method, boiled down: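 Genotype frequency changes were the basis for Darwinian fitness relative to wild type. The frequencies came from 100-nucleotide paired-end sequencing of gene amplicons from the start population and each end population of pooled yeast strains with tRNA-Arg(CCU) gene variants at the native locus. Competition ran in YPD at 37°C for 24 hours in six replicates, genotypes needed ≥ 100 starting reads, and estimates < 0.5 were set to 0.5.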
In the case of C27U U32A C33A, the yeast fitness came to 0.51.

On to G39C C49G, for which the yeast fitness came to 0.59.

Regarding U7A G50U, the yeast fitness was 0.69.

Consider A45C A69C, for which the yeast fitness stood at 0.744.

Turning to A14G C34A G38C G48A A69C, the yeast fitness is at most 0.5.

As for C4G C27A C61A C66U A69C, the yeast fitness is at most 0.5.

Regarding C4U G6C A14U C24G G58C, the yeast fitness was 0.531.

For A15C C66G, the yeast fitness was 0.618.

For C27U C29G C55U A65G C66A, the yeast fitness was at most 0.5.

Turning to C27A A65U G67C, the yeast fitness came to 0.613.

Consider C27G G39A C46U C66U, for which the yeast fitness was at most 0.5.

As to U7C A65U A69U, the yeast fitness was 0.801.

Consider G17C C22G C30U G41C C46U A65U, for which the yeast fitness is at most 0.5.

Consider G9A G56C, for which the yeast fitness was 0.563.

On to U28C U64A, for which the yeast fitness worked out at 0.622.

In the case of U2G C49U G51C C55A, the yeast fitness was at most 0.5.

For the variant U19C G50A C61U, the yeast fitness is at most 0.5.

As for G12A A15G C22U C31A U35G C61U A65C, the yeast fitness is at most 0.5.

Consider A15G C49A, for which the yeast fitness is 0.735.

For the variant U2C C22A C29A G51C, the yeast fitness was 0.596.

With C34A G44C A70U, the yeast fitness came to 0.54.

For C4A C22U C33G A45C U53G A69C, the yeast fitness is 0.57.

Consider G23A A36G, for which the yeast fitness came out at 0.668.

In the case of U2A G38C A69U, the yeast fitness was at most 0.5.

On to C4A G6A A69U, for which the yeast fitness was determined as 0.623.

Take G12A U28A U54C G63A A70G: the yeast fitness is at most 0.5.

With A20U G39C G48C G52C U53A, the yeast fitness was at most 0.5.

With G25A A42U, the yeast fitness came to 0.813.

As for C27G U28C G52A C60G G68U A69C, the yeast fitness was at most 0.5.

Regarding C30A C46G G51A, the yeast fitness amounted to 0.593.

Regarding G44C G52A C62G A69G, the yeast fitness was at most 0.5.

For the variant C4U U7G C34G A70U, the yeast fitness is at most 0.5.

A20G C30A C55A G68A: the yeast fitness is at most 0.5.

Take U8C G12A G18A A37C C55A C60G G63C: the yeast fitness is at most 0.5.

On to A15G A65U, for which the yeast fitness stood at 0.841.

For U32C C62U, the yeast fitness was determined as 1.02.

On to U13A C30G U54C, for which the yeast fitness was at most 0.5.

With G18C A43C C62A, the yeast fitness was at most 0.5.

For A14U C27G C66U, the yeast fitness is at most 0.5.

With C24A A36U C61A, the yeast fitness worked out at 0.509.

With U19A A21G C27U C33U G56A, the yeast fitness was at most 0.5.

With G51A U53A A69C, the yeast fitness was at most 0.5.

As for A14C A42U, the yeast fitness amounted to 0.524.

Turning to A14G C34A C60A, the yeast fitness is at most 0.5.

Regarding U7A C24G C29G C30U A40C, the yeast fitness came to 0.96.

With U35A G50A A69U, the yeast fitness is 0.621.

Take C4A U16G C24U G48A: the yeast fitness stood at 0.643.

Consider G9A A20G A42C G52C U54A, for which the yeast fitness was at most 0.5.

Consider C22A U28A C30A, for which the yeast fitness came to 0.72.

Consider A36C U47A G48C C61U, for which the yeast fitness is at most 0.5.

As to G9C A20U C27G C49U, the yeast fitness came out at 0.55.

U2A A42U: the yeast fitness came to 0.864.

G9A U13A U47A C60A: the yeast fitness is at most 0.5.

On to A37G G39A A69U, for which the yeast fitness amounted to 0.589.

As for G23A A43U G50A U54G G68C, the yeast fitness is at most 0.5.

In the case of C4G C22U C34G G63C, the yeast fitness was at most 0.5.

C4U U8A U13C A57U C60G G68C: the yeast fitness is at most 0.5.

As to C4U A37G C46U, the yeast fitness is 0.54.

On to C33G G41C C61G A65U, for which the yeast fitness was at most 0.5.

U2A G12A A20G U26C C31G C33U A42U: the yeast fitness was at most 0.5.

G18A C27G C49G C62G C66U A69C: the yeast fitness is at most 0.5.

On to C4G G38A C66U, for which the yeast fitness was at most 0.5.

Consider C27G A43U U59G G68C, for which the yeast fitness is at most 0.5.

As for C4G G6A C46U A69C, the yeast fitness was 0.536.

For the variant A20C A36G A45U A65G, the yeast fitness amounted to 0.614.

In the case of U3C C22G C29A A42C, the yeast fitness was at most 0.5.

On to C31G C66G A69G, for which the yeast fitness was determined as 0.545.

As for C22U C34G G39A C49U, the yeast fitness is at most 0.5.

For the variant G25C A42G C55U, the yeast fitness is at most 0.5.

C5U G58C U59C: the yeast fitness was determined as 0.675.

Take C5G A36U C62U: the yeast fitness is at most 0.5.

Turning to C4A A42U C55G, the yeast fitness is at most 0.5.

As to U3C C5G C11G, the yeast fitness was at most 0.5.

On to C4G A36U C60G, for which the yeast fitness was 0.655.

In the case of U32G A65G, the yeast fitness was 0.718.

With U2A U16G G41C, the yeast fitness came out at 0.649.

For the variant C5A C11U C31U C49G C61A, the yeast fitness was at most 0.5.

In the case of A15G A43C G67U A70U, the yeast fitness was at most 0.5.

As to C24A U28C G56A, the yeast fitness was at most 0.5.

For the variant G12C C29A A45U C62U, the yeast fitness was at most 0.5.

Regarding C11U A20U C24U C29A U32C A70G, the yeast fitness is at most 0.5.

As to U7C A21G C29A G48C, the yeast fitness was 0.555.

Regarding C11U A45G, the yeast fitness was determined as 0.96.

On to U8C G44C G48A G51A, for which the yeast fitness turned out to be 0.674.

For the variant U16C C62U C66U, the yeast fitness came to 0.722.

U35C A36C A45C: the yeast fitness turned out to be 0.522.

With U2A G9U A20G, the yeast fitness was at most 0.5.

As to C4G G23A C29G A37C, the yeast fitness was 0.651.

Consider G6A C11G U35A A37U, for which the yeast fitness is at most 0.5.

With A14C C62G A70G, the yeast fitness is 0.632.

For G12A G18A A21U G41A C46U, the yeast fitness was 0.535.

As for C4A A43U U47G, the yeast fitness is at most 0.5.

As to C22G C24U A37C G51C C55U A69C A70U, the yeast fitness came out at 0.554.

Regarding C5U C22U C27U A42G G48A C55A C60A A70U, the yeast fitness was at most 0.5.

Regarding A14G C60G, the yeast fitness came to 0.507.

In the case of C4G C29A C46A, the yeast fitness was at most 0.5.

For G10C A45U U53G, the yeast fitness is at most 0.5.

Regarding G12C G17C C22A G58A, the yeast fitness is at most 0.5.

Regarding C22G C61G, the yeast fitness was determined as 0.684.

As to C4U G44C C55G A69U, the yeast fitness is at most 0.5.

On to U3C C5G, for which the yeast fitness was 0.761.

Consider C30U C31G U53C, for which the yeast fitness is at most 0.5.

G10A C11U C24A C55G: the yeast fitness stood at 0.595.

As to A21G C29U A45U, the yeast fitness worked out at 0.86.

For U3A U19A A57G, the yeast fitness turned out to be 0.751.

C24G C29G G39C: the yeast fitness worked out at 0.513.

For the variant G6C A40U, the yeast fitness was determined as 0.803.

Turning to G6C A40G C61A, the yeast fitness was at most 0.5.

Turning to G18C C30U C33U C49U, the yeast fitness stood at 0.608.

For the variant C5G G6A G48A, the yeast fitness is at most 0.5.

Turning to C4G A15G C29A C34U C66G, the yeast fitness is at most 0.5.

Regarding G48C A65U, the yeast fitness stood at 0.75.

Turning to C11U U19G C22G A42G G44C C55U, the yeast fitness is at most 0.5.

Turning to C4A A14U A20C U28G C62A, the yeast fitness is at most 0.5.

Consider U32A U47C, for which the yeast fitness was found to be 0.826.

Turning to C31U A37U C46A C49A C55A C66G, the yeast fitness was found to be 0.663.

Regarding C27G G39A G67A, the yeast fitness turned out to be 0.59.

Turning to C34U A37G A45U C49A, the yeast fitness was at most 0.5.

For the variant C22G C24U C29U C30G U53A U54A, the yeast fitness was at most 0.5.

On to C30G C33U G56C, for which the yeast fitness is at most 0.5.

For G6C U13G C22A C34G C62A, the yeast fitness was determined as 0.59.

C31U C34G A42C U47G A65C C66U: the yeast fitness is at most 0.5.

C4U A21U A36G A43C C55U A65G: the yeast fitness is at most 0.5.

For G17A C31U U35C C62G, the yeast fitness was at most 0.5.

As to G38A G39A, the yeast fitness is 0.637.

As for C22U U28C C29G C33A C60A A70C, the yeast fitness was at most 0.5.

Consider C4G A21G A45U C49U U64A, for which the yeast fitness is 0.556.

For A37U G38A U59A, the yeast fitness was at most 0.5.

For C11G G51U, the yeast fitness is 0.601.

With C4G A43C A45G, the yeast fitness is 0.629.

Turning to U19C G25C, the yeast fitness came out at 1.04.

As for A20U A21U A69U, the yeast fitness was determined as 0.675.

As to C24U C61U U64C, the yeast fitness amounted to 0.697.

As to G9A A57U, the yeast fitness came out at 0.672.

As for U7A C29G C46G G58A, the yeast fitness is at most 0.5.

With U2C G17A A37C A65G, the yeast fitness was 0.539.

As to U3G C62A, the yeast fitness was 0.75.

Regarding C4A C34U G38C C49G, the yeast fitness was at most 0.5.

In the case of U3C U19A G52A U59C C66A G67A, the yeast fitness is at most 0.5.

Consider C5G C29U C33U G39C, for which the yeast fitness was determined as 0.724.

For C29G U35G C60G C62G, the yeast fitness is at most 0.5.

For the variant U32A A45U U54G, the yeast fitness is at most 0.5.

For the variant C22G U54A C55U C66A, the yeast fitness was at most 0.5.

For A36C C62U, the yeast fitness is 0.583.

As to G39A G44A G50A, the yeast fitness came to 0.607.

Regarding C4A A43G, the yeast fitness worked out at 0.785.

As to C30A C31U A36G G50A C66U, the yeast fitness was at most 0.5.

For A14G U35G A40G A57G, the yeast fitness was at most 0.5.

Consider U7C C34A U59A, for which the yeast fitness was at most 0.5.

Take U8C A21U A69U: the yeast fitness is 0.527.

With A20G C27G G48A, the yeast fitness is at most 0.5.

As for G9A G23A A36G, the yeast fitness is 0.652.

As for C4U G12C, the yeast fitness amounted to 0.884.

Turning to U8C C31U C49U, the yeast fitness was found to be 0.689.

For A20C A70C, the yeast fitness was determined as 0.862.

With U3A C4A U16G G58C, the yeast fitness was at most 0.5.

On to C11G U16A A20G C30A, for which the yeast fitness is at most 0.5.

Turning to A20G C29G C34A, the yeast fitness is at most 0.5.

G12A A20U C34A C55G C66A: the yeast fitness was at most 0.5.

Take U8A A37C U53C: the yeast fitness turned out to be 0.545.

On to U13C G51C U54C, for which the yeast fitness is at most 0.5.

As for U13C A20G U54C, the yeast fitness is at most 0.5.

For the variant G6C C22A C31G A42G A65C, the yeast fitness was at most 0.5.

Take A36G A37G G58C: the yeast fitness was 0.649.

In the case of C30U C34U, the yeast fitness is 0.715.

With U2A C30G U53C A57U C60U, the yeast fitness is at most 0.5.

With G38A A43G A57C, the yeast fitness is at most 0.5.

These data come from the RNAGym collection of RNA variant scans (doi:10.1126/science.aae0568).
